Values after ≈ are worked out from the molar mass of the structure shown. Active and inactive are the calls of the source. No cut-off for these calls is given here.
Key:
[1] = molecular target: T1, Bifunctional epoxide hydrolase 2 (Homo sapiens, UniProt P34913); assay: Inhibition of human sEH (1 to 555 residues) expressed in Escherichia coli BL21-(DE3) using PHOME substrate incubated for 30 to 45 mins by fluorescence based assay
T1 sequence (P34913 whole entry): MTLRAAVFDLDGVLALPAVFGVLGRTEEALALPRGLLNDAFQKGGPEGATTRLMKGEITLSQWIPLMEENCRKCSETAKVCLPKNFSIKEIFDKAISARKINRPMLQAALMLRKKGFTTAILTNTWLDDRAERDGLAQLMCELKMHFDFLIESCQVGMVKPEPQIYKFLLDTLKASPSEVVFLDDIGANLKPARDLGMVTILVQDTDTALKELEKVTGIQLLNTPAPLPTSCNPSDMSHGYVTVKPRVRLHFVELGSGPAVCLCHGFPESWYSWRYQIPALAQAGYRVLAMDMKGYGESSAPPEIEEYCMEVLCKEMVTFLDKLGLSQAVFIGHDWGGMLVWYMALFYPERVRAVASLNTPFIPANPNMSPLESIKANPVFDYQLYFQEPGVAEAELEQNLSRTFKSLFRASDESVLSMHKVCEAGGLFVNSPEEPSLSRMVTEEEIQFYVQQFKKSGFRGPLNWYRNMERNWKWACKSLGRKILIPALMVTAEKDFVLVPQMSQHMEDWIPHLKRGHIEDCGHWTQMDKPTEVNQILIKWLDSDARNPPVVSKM

[2] = molecular target: T2, Polyunsaturated fatty acid 5-lipoxygenase (Homo sapiens, UniProt P09917); assay: Inhibition of 5-LOX (unknown origin) expressed in Escherichia coli BL21-(DE3) pre-incubated for 15 mins before AA substrate addition and measured after 10 mins by HPLC/UV assay
T2 sequence (P09917 whole entry): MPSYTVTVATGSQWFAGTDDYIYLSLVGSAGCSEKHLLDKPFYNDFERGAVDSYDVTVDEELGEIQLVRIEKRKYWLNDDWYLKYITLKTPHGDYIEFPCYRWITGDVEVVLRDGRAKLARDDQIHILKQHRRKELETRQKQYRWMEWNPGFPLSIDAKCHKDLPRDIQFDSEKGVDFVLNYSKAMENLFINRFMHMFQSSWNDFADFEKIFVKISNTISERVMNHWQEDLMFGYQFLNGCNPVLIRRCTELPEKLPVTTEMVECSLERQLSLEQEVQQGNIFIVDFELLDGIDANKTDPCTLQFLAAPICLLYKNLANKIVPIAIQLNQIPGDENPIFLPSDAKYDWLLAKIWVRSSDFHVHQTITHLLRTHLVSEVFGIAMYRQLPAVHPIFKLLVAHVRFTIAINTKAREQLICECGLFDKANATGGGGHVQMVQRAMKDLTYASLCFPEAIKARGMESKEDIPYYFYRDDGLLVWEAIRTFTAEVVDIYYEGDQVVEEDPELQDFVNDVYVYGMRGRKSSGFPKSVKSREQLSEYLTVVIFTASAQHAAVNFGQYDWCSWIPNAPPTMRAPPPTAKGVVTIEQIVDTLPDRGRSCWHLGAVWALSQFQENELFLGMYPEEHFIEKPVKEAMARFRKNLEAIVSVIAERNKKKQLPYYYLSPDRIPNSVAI
How it was run: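 Recombinant 5-LOX activity measured with arachidonic acid as substrate; product formation monitored by HPLC. IC50 from at least three independent determinations (n ≥ 3), reported with 95% confidence interval.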

[3] = Solubility in pH 7.4 DPBS buffer; type: physicochemical
[4] = Metabolic stability in rat liver microsomes assessed as compound remaining after 60 mins; type: ADME, Microsome; details: read-out: Stabilty
How it was run: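 Compound incubated with rat liver microsomes for 60 min; percent parent compound remaining determined; n ≥ 3.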

[5] = system: HepG2; assay: Cytotoxicity in human HepG2 cells assessed as effect on cell viability up to 25 uM incubated for 48 hrs by CellTiter-Glo luminescent cell viability assay; type: cell-based; details: hepg2, 48 h
How it was run: (§1)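 Cell viability measured by CellTiter-Glo luminescence, quantifying ATP as an indicator of viable cells.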

[6] = system: HepG2; assay: Cytotoxicity in human HepG2 cells assessed as reduction in on cell viability at 7 uM incubated for 48 hrs by CellTiter-Glo luminescent cell viability assay; type: cell-based; details: hepg2, 48 h; how it was run: as §1
[7] = system: Mus musculus; assay: Anti-fibrotic activity in C57BL/6 mouse model of unilateral ureter obstruction-induced kidney inflammation and fibrosis assessed as inhibition of tubulo-interstitial fibrosis by measuring reduced fibrillar collagen at 3 mg/kg, ip dosed daily for 7 days by Sirius red staining method; type: functional, organism-based; details: time 7.0 day
How it was run: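 Mice with unilateral ureter obstruction to induce kidney inflammation and fibrosis, given compound or vehicle intraperitoneally. Ligated (UUO) and contralateral kidneys taken at day 7. Fibrosis read by AZAN and Sirius Red staining, with Sirius Red imaged under bright and polarized light. Macrophages detected by F4/80 staining, quantified as positive area. Col1a1, FN1, TNFα and Ccl2 mRNA measured in whole-kidney homogenates by real-time qRT-PCR normalized to GAPDH.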

## CC(C#Cc1cccc(C(=O)NCc2ccccc2OC(F)(F)F)c1)N(O)C(N)=O (stereo not drawn)
[1]
  IC50: 0.016 µM
[2]
  IC50: 1 µM

## CC(C#Cc1cccc(C(=O)NCc2ccc(Cl)cc2Cl)c1)N(O)C(N)=O (stereo not drawn)
[1]
  IC50: 0.04 µM
[2]
  IC50: 0.6 µM

## C[C@H](C#Cc1cccc(C(=O)NCCC(c2ccc(F)cc2)c2ccc(OC(F)(F)F)cc2)c1)N(O)C(N)=O (stereo partly drawn)
[1]
  IC50: 0.0024 µM
[3]
  solubility: 10 µM (≈ 5.44 µg/mL)
[4]
  remaining at 1 h: 43%
[2]
  IC50: 0.26 µM

## C[C@H](C#Cc1cccc(C(=O)NCCC(c2ccccc2)c2ccc(NS(C)(=O)=O)cc2)c1)N(O)C(N)=O (stereo partly drawn)
[1]
  IC50: 0.003 µM
[2]
  IC50: 0.9 µM

## CC(C#Cc1ccc(C(=O)NCc2ccccc2C(F)(F)F)cc1)N(O)C(N)=O (stereo not drawn)
[1]
  IC50: 2.6 µM
[2]
  IC50: 1 µM

## Cc1ccc(C(=O)NCc2ccccc2C(F)(F)F)cc1C#CC(C)N(O)C(N)=O (stereo not drawn)
[1]
  IC50: 3.1 µM
[2]
  IC50: 1.7 µM

## CC(C#Cc1cccc(C(=O)NCCc2ccc(F)cc2)c1)N(O)C(N)=O (stereo not drawn)
[1]
  IC50: 1.2 µM
[2]
  IC50: 3.1 µM

## CC(C#Cc1cccc(C(=O)NCCC(c2ccccc2)c2ccc(F)cc2)c1)N(O)C(N)=O (stereo not drawn)
[1]
  IC50: 0.002 µM
[2]
  IC50: 0.16 µM

## C[C@H](C#Cc1cccc(C(=O)NCCC(c2ccccc2)c2ccc(S(N)(=O)=O)cc2)c1)N(O)C(N)=O (stereo partly drawn)
[1]
  IC50: 0.0024 µM
[2]
  IC50: 1 µM

## C[C@H](C#Cc1cccc(C(=O)NCc2ccccc2C(F)(F)F)c1)N(O)C(N)=O
[1]
  IC50: 0.06 µM
[2]
  IC50: 0.6 µM

## O=C(Cc1ccc(Oc2nc3ccccc3s2)cc1F)NCCc1ccc(F)cc1
[1]
  IC50: 0.13 µM

## C[C@H](C#Cc1ccc(Cc2ccc(F)cc2)s1)N(O)C(N)=O [ATRELEUTON]
[1]
  IC50: 2.7 µM
[3]
  solubility: 30 µM (≈ 9.55 µg/mL)
[2]
  IC50: 0.09 µM

## C[C@H](C#Cc1cccc(C(=O)NCC[C@@H](c2ccc(F)cc2)c2ccc(C(F)(F)F)cc2)c1)N(O)C(N)=O
[1]
  IC50: 0.003 µM
[2]
  IC50: 0.16 µM

## CC(C#Cc1cccc(C(=O)NCCC(c2ccccc2)c2ccc(Cl)cc2)c1)N(O)C(N)=O (stereo not drawn)
[1]
  IC50: 0.002 µM
[2]
  IC50: 0.12 µM

## C[C@H](C#Cc1cccc(C(=O)NCC[C@H](c2ccc(F)cc2)c2ccc(C(F)(F)F)cc2)c1)N(O)C(N)=O
[1]
  IC50: 0.003 µM
[2]
  IC50: 0.23 µM

## CS(=O)(=O)c1ccc(C(CCNC(=O)c2ccc(C#N)nc2)c2ccc(F)cc2)cc1 (stereo not drawn)
[1]
  IC50: 0.006 µM

## C[C@H](C#Cc1cccc(C(=O)NCCC(c2ccccc2)c2ccc(Cl)c(Cl)c2)c1)N(O)C(N)=O (stereo partly drawn)
[1]
  IC50: 0.0021 µM
[2]
  IC50: 0.096 µM

## C[C@H](C#Cc1cccc(C(=O)NCCN(c2ccccc2)c2ccccc2)c1)N(O)C(N)=O
[1]
  IC50: 0.005 µM
[3]
  solubility: 3 µM (≈ 1.33 µg/mL)
[4]
  remaining at 1 h: 17%
[2]
  IC50: 0.11 µM

## CC(C#Cc1cccc(C(=O)NCc2cccc(F)c2)c1)N(O)C(N)=O (stereo not drawn)
[1]
  IC50: 9 µM
[2]
  IC50: 4 µM

## CC(C#Cc1ccc(C(=O)NCc2ccccc2C(F)(F)F)o1)N(O)C(N)=O (stereo not drawn)
[1]
  IC50: 0.6 µM
[2]
  IC50: 4 µM

## COc1ccc(CNC(=O)c2cccc(C#CC(C)N(O)C(N)=O)c2)c(C(F)(F)F)c1 (stereo not drawn)
[1]
  IC50: 0.004 µM
[2]
  IC50: 1.7 µM

## NC(=O)N(O)CC#Cc1cccc(C(=O)NCc2ccccc2C(F)(F)F)c1
[1]
  IC50: 0.05 µM
[2]
  IC50: 4 µM

## CNc1nc(C)nc(N2CCC(C(=O)NCc3ccc(F)cc3C(F)(F)F)CC2)n1
[1]
  IC50: 0.003 µM

## CC(C#Cc1cccc(C(=O)NCCc2c[nH]c3ccccc23)c1)N(O)C(N)=O (stereo not drawn)
[1]
  IC50: 3.1 µM
[2]
  IC50: 1.7 µM

## CC(C#Cc1cccc(C(=O)NCc2ccccc2C(F)(F)F)c1)N(O)C(N)=O (stereo not drawn)
[1]
  IC50: 0.09 µM
[2]
  IC50: 0.7 µM

## CC(C)CC(C#Cc1cccc(C(=O)NCc2ccccc2C(F)(F)F)c1)N(O)C(N)=O (stereo not drawn)
[1]
  IC50: 0.005 µM
[2]
  IC50: 0.6 µM

## C[C@H](C#Cc1cccc(C(=O)NCCC(c2ccc(F)cc2)c2ccc(C(F)(F)F)cc2)c1)N(O)C(N)=O (stereo partly drawn)
[5]
  Activity: Non-Toxic
[1]
  IC50: 0.0016 µM
[6]
  Activity: Toxic
[7]
  Activity: inactive
[3]
  solubility: 3 µM (≈ 1.58 µg/mL)
[4]
  remaining at 1 h: 66%
[2]
  IC50: 0.22 µM

## CC(C#Cc1cccc(C(=O)NCc2ccc(F)cc2C(F)(F)F)c1)N(O)C(N)=O (stereo not drawn)
[1]
  IC50: 0.029 µM
[2]
  IC50: 1.3 µM

## C[C@@H](C#Cc1cccc(C(=O)NCc2ccccc2C(F)(F)F)c1)N(O)C(N)=O
[1]
  IC50: 0.06 µM
[2]
  IC50: 0.7 µM

## CC(C#Cc1cccc(C(=O)NCCC(c2ccccc2)c2ccc(C(F)(F)F)cc2)c1)N(O)C(N)=O (stereo not drawn)
[1]
  IC50: 0.0027 µM
[2]
  IC50: 0.15 µM

## CC(C)C(C#Cc1cccc(C(=O)NCc2ccccc2C(F)(F)F)c1)N(O)C(N)=O (stereo not drawn)
[1]
  IC50: 0.011 µM
[2]
  IC50: 0.5 µM

## CC(C#Cc1cccc(C(=O)NCCC(c2ccccc2)c2ccccc2)c1)N(O)C(N)=O (stereo not drawn)
[1]
  IC50: 0.002 µM
[3]
  solubility: 3 µM (≈ 1.32 µg/mL)
[4]
  remaining at 1 h: 27%
[2]
  IC50: 0.3 µM

## CNc1nc(C)nc(N2CCC(C(=O)NCc3ccccc3OC(F)(F)F)CC2)n1
[1]
  IC50: 0.001 µM

## CC(C#Cc1cncc(C(=O)NCc2ccccc2C(F)(F)F)c1)N(O)C(N)=O (stereo not drawn)
[1]
  IC50: 0.5 µM
[2]
  IC50: 10 µM

## CC(C#Cc1cccc(C(=O)NCCC(c2ccccc2)c2ccc(OC(F)(F)F)cc2)c1)N(O)C(N)=O (stereo not drawn)
[1]
  IC50: 0.007 µM
[2]
  IC50: 0.11 µM

## CCCC(C#Cc1cccc(C(=O)NCc2ccccc2C(F)(F)F)c1)N(O)C(N)=O (stereo not drawn)
[1]
  IC50: 0.012 µM
[2]
  IC50: 0.3 µM

## CNc1nc(C)nc(N2CCC(C(=O)NCc3ccccc3C(F)(F)F)CC2)n1
[1]
  IC50: 0.003 µM

## CCC(C#Cc1cccc(C(=O)NCc2ccccc2C(F)(F)F)c1)N(O)C(N)=O (stereo not drawn)
[1]
  IC50: 0.022 µM
[2]
  IC50: 0.5 µM
